Eight compounds from ChEMBL document CHEMBL3407339, “A novel series of thiazolyl-pyrazoline derivatives: synthesis and evaluation of antifungal activity, cytotoxicity and genotoxicity” (Eur J Med Chem, 2015) can be followed below.

As usually defined, the IC50 is the point on the concentration scale where inhibition reaches its midpoint. A lower IC50 goes with higher potency. As a reminder, the MIC is the least concentration at which growth counts as inhibited. The low end stands for inhibition by little substance, the high end for a need for much substance.

Assay [1] is described as follows: Cytotoxicity against mouse NIH/3T3 cells after 24 hrs by XTT assay. It counts as cell-based. The following applies: NIH3T3, 24 h. In a few lines: (§1)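 A549 cells in RPMI and NIH/3T3 cells in DMEM, each with fetal calf serum, antibiotics and 7.5% NaHCO₃, at 37 °C, 5% CO₂. Seeded at 20,000 cells/well, 24 h, then compounds added in medium at 500–3.9 doses (final DMSO <0.1%) for 24 h. XTT read after 3 h at 480 nm (ref 680 nm). IC₅₀ by non-linear regression; triplicates; cisplatin control.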
A general note: Tetrazolium assays rely on reduction of a dye to a coloured formazan, in cell work by metabolically active cells.

Another assay has as its system Aspergillus flavus. Kind of assay: Antifungal activity against Aspergillus flavus NRRL 980 after 72 hrs by broth microdilution assay. It counts as functional. The following applies: NRRL 980, 72 h. In a few lines: (§2)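 Compounds dissolved in DMSO, diluted in sterile distilled water from 4 to 0.0039 mg/mL. Molds grown on PDA at 25 °C for 5 days, suspended in double-strength PDB at 10⁵ spores/mL. Incubated at 25 °C for 72 h; mycelial growth read under stereo microscope. MIC = lowest concentration inhibiting visible growth. Ketoconazole reference.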

A further assay relates to [Candida] zeylanoides. Briefly: Antifungal activity against Candida zeylanoides NRLL Y 1774 after 48 hrs by broth microdilution assay. The following applies: Dujonia zeylanoides, NRLL Y 1774, 48 h. It counts as functional. In a few lines: (§3)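 Broth microdilution of DMSO stocks serially diluted in sterile water (4 to 0.0039 mg/mL). Yeasts grown on SDA at 37 °C for 24 h, suspended in double-strength PDB at 10⁵ spores/mL. Incubated at 37 °C for 48 h, then sprayed with 0.5% aqueous TTC. MIC = lowest concentration inhibiting visible growth. Ketoconazole reference.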
In general terms: Broth dilution looks for growth in wells or tubes with falling amounts of substance.

Another assay has as its system A549. Briefly: Antiproliferative activity against human A549 cells after 24 hrs by XTT assay. Type of assay: functional, cell-based. The following applies: A549, 24 h. In short, it runs like this:
as §1

A further assay deals with Candida tropicalis. Briefly: Antifungal activity against Candida tropicalis NRLL Y 12968 after 48 hrs by broth microdilution assay. To be noted: NRLL Y 12968, 48 h. Type of assay: functional. In a few lines: as §3
The test system of the next assay is Fusarium solani. Kind of assay: Antifungal activity against Fusarium solani NRRL 13414 after 72 hrs by broth microdilution assay. It counts as functional. The following applies: NRRL 13414, 72 h. In a few lines: as §2
The next assay relates to Aspergillus niger. Kind of assay: Antifungal activity against Aspergillus niger ATCC 1094 after 72 hrs by broth microdilution assay. It counts as functional. The following applies: ATCC 1094, 72 h. In short, it runs like this: as §2
The subject of another assay is Nakaseomyces glabratus. Briefly: Antifungal activity against Candida glabrata clinical isolate after 48 hrs by broth microdilution assay. It counts as functional. In a few lines:
as §3

Another assay deals with Pichia kudriavzevii. Kind of assay: Antifungal activity against Candida krusei NRLL Y 7179 after 48 hrs by broth microdilution assay. The following applies: NRLL Y 7179, 48 h. Type of assay: functional. In short, it runs like this:
as §3

The next assay has as its system Aspergillus parasiticus. Briefly: Antifungal activity against Aspergillus parasiticus NRRL 465 after 72 hrs by broth microdilution assay. Type of assay: functional. To be noted: NRRL 465, 72 h. In a few lines: as §2
The next assay has as its system Candida parapsilosis. Kind of assay: Antifungal activity against Candida parapsilosis NRLL Y 12696 after 48 hrs by broth microdilution assay. Type of assay: functional. The following applies: Lodderomyces parapsilosis, NRLL Y 12696, 48 h. In a few lines:
as §3

In another assay the test system is Candida albicans. Kind of assay: Antifungal activity against Candida albicans ATCC 90028 after 48 hrs by broth microdilution assay. The following applies: ATCC 90028, 48 h. Type of assay: functional. In a few lines: as §3

≈ marks a conversion by molar mass, not a printed value.

As to `O=[N+]([O-])c1ccc(-c2csc(N3N=C(c4ccc(Cl)s4)CC3c3ccc(F)cc3)n2)cc1` (stereo unspecified), the IC50 (in assay [1]; with A549) was more than 500 mg/L in each case. For the same compound, the MIC turned out to be 250 mg/L (≈ 516 µM) against Aspergillus flavus; 250 mg/L (≈ 516 µM) in assay [Candida] zeylanoides; 250 mg/L (≈ 516 µM) against Candida tropicalis; 250 mg/L (≈ 516 µM) against Fusarium solani; 250 mg/L (≈ 516 µM) in the assay with Aspergillus niger; 125 mg/L (≈ 258 µM) in the assay on Nakaseomyces glabratus. In addition, the minimal inhibitory concentration (MIC) against Pichia kudriavzevii, in the assay with Aspergillus parasiticus, in the assay on Candida parapsilosis and with Candida albicans was 250 mg/L (≈ 516 µM) each time.

`N#Cc1ccc(-c2csc(N3N=C(c4ccc(Cl)s4)CC3c3ccc(F)cc3)n2)cc1` (stereo unspecified): the IC50 (in assay [1]; in the assay with A549) was more than 500 mg/L each time. Moreover, the MIC was found to be 250 mg/L (≈ 538 µM) against Aspergillus flavus; 250 mg/L (≈ 538 µM) in assay [Candida] zeylanoides; 250 mg/L (≈ 538 µM) against Candida tropicalis; 250 mg/L (≈ 538 µM) in the assay on Fusarium solani; 250 mg/L (≈ 538 µM) in the assay with Aspergillus niger; 125 mg/L (≈ 269 µM) in the assay with Nakaseomyces glabratus. Also, the MIC in the assay with Pichia kudriavzevii, against Aspergillus parasiticus, against Candida parapsilosis and against Candida albicans was 250 mg/L (≈ 538 µM) throughout.

Consider `CS(=O)(=O)c1ccc(-c2csc(N3N=C(c4ccc(Cl)s4)CC3c3ccc(F)cc3)n2)cc1` (stereo unspecified), for which the IC50 (in assay [1]; in the assay on A549) was more than 500 mg/L in each case. Besides, the MIC (against Aspergillus flavus; in assay [Candida] zeylanoides; with Candida tropicalis; with Fusarium solani; in the assay on Aspergillus niger; in the assay with Nakaseomyces glabratus) was 250 mg/L (≈ 483 µM) each time. Further, the MIC with Pichia kudriavzevii, in the assay on Aspergillus parasiticus, in the assay on Candida parapsilosis and in the assay with Candida albicans was 250 mg/L (≈ 483 µM) each time.

Consider `Cc1ccc(-c2csc(N3N=C(c4ccc(Cl)s4)CC3c3ccc(F)cc3)n2)cc1` (stereo unspecified), for which the IC50 (in assay [1]; with A549) was more than 500 mg/L in each case. In addition, the MIC with Aspergillus flavus is 250 mg/L (≈ 551 µM); in assay [Candida] zeylanoides, 250 mg/L (≈ 551 µM); against Candida tropicalis it was 250 mg/L (≈ 551 µM); in the assay with Fusarium solani it was 250 mg/L (≈ 551 µM); against Aspergillus niger, 250 mg/L (≈ 551 µM); against Nakaseomyces glabratus, 125 mg/L (≈ 275 µM). Moreover, the MIC in the assay with Pichia kudriavzevii, with Aspergillus parasiticus, against Candida parapsilosis and with Candida albicans was 250 mg/L (≈ 551 µM) throughout.

For `COc1ccc(-c2csc(N3N=C(c4ccc(Cl)s4)CC3c3ccc(F)cc3)n2)cc1` (stereo unspecified), the concentration for half-maximal inhibition (IC50) in assay [1] was 103 mg/L (≈ 219 µM); in the assay with A549 it was more than 500 mg/L. The MIC in the assay on Aspergillus flavus was determined as 250 mg/L (≈ 532 µM); in [Candida] zeylanoides it was 250 mg/L (≈ 532 µM); against Candida tropicalis, 250 mg/L (≈ 532 µM); against Fusarium solani, 250 mg/L (≈ 532 µM); with Aspergillus niger, 250 mg/L (≈ 532 µM); against Nakaseomyces glabratus, 125 mg/L (≈ 266 µM). For the same compound, the MIC in the assay with Pichia kudriavzevii, against Aspergillus parasiticus, with Candida parapsilosis and against Candida albicans was 250 mg/L (≈ 532 µM) in each case.

Regarding `Fc1ccc(C2CC(c3ccc(Cl)s3)=NN2c2nc(-c3ccc4c(c3)OCO4)cs2)cc1` (stereo unspecified), the IC50 in assay [1] is 73.8 mg/L (≈ 152 µM); in the assay on A549, more than 500 mg/L. In addition, the MIC in the assay with Aspergillus flavus was 250 mg/L (≈ 517 µM); in assay [Candida] zeylanoides, 250 mg/L (≈ 517 µM); in the assay on Candida tropicalis it was 250 mg/L (≈ 517 µM); against Fusarium solani it was 250 mg/L (≈ 517 µM); in the assay with Aspergillus niger, 250 mg/L (≈ 517 µM); against Nakaseomyces glabratus, 125 mg/L (≈ 258 µM). For the same compound, the MIC with Pichia kudriavzevii, in the assay with Aspergillus parasiticus, with Candida parapsilosis and with Candida albicans was 250 mg/L (≈ 517 µM) in each case.

As to `Cc1ccc(C2=NN(c3nc(-c4ccccc4)cs3)C(c3ccc(F)cc3)C2)s1` (stereo unspecified), the IC50 (in [1]; in the assay on A549) was more than 500 mg/L throughout. In addition, the MIC against Aspergillus flavus was 250 mg/L (≈ 596 µM); in [Candida] zeylanoides, 500 mg/L (≈ 1190 µM); against Candida tropicalis, 500 mg/L (≈ 1190 µM); in the assay on Fusarium solani it was 250 mg/L (≈ 596 µM); against Aspergillus niger, 250 mg/L (≈ 596 µM); with Nakaseomyces glabratus, 125 mg/L (≈ 298 µM). In addition, the minimum inhibitory concentration (MIC) against Pichia kudriavzevii was 500 mg/L (≈ 1190 µM); in the assay with Aspergillus parasiticus, 250 mg/L (≈ 596 µM); in the assay on Candida parapsilosis, 500 mg/L (≈ 1190 µM); against Candida albicans, 500 mg/L (≈ 1190 µM).

`Cc1ccc(C2=NN(c3nc(-c4ccc(F)cc4)cs3)C(c3ccc(F)cc3)C2)s1` (stereo unspecified): the figures for the IC50 (in assay [1]; in the assay with A549) were more than 500 mg/L and 125 mg/L (≈ 286 µM), respectively. The minimal inhibitory concentration (MIC) came to 250 mg/L (≈ 571 µM) against Aspergillus flavus; 250 mg/L (≈ 571 µM) in assay [Candida] zeylanoides; 250 mg/L (≈ 571 µM) against Candida tropicalis; 250 mg/L (≈ 571 µM) with Fusarium solani; 250 mg/L (≈ 571 µM) in the assay on Aspergillus niger; 125 mg/L (≈ 286 µM) in the assay on Nakaseomyces glabratus. Besides, the MIC in the assay on Pichia kudriavzevii, in the assay with Aspergillus parasiticus, with Candida parapsilosis and with Candida albicans was 250 mg/L (≈ 571 µM) each time.
